Source: PubChem BioAssay (Broad Institute)
Only some compounds are listed: those with a hit (about 2.2% of all), similar ones and a draw of the others.
CFTR F508del cor = F508del CFTR correction, initial screen, CFBE line, single point. CFBE cells, YFP halide quenching; stimulated with forskolin plus potentiator P3; % fluorescence drop versus neutral controls. 350,000 compounds, 0.36% hits. activity (quench increase), % at 7.58 µM;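 active = mean added fluorescence quench of at least 8% versus neutral control, with both replicates also reaching 8%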;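 note: cells transiently co-express mutant CFTR-F508del with the halide-sensitive YFP; corrector assay measuring rescue of mutant channel to the surface after 24 h compound exposure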
FGF22 binding = binders of human FGF22 protein, primary screen, FGF22 synaptogenesis inhibitor project, biophysical, thermal shift, single point; recombinant FGF22 thermal shift, SYPRO orange fluorescence; percent of sucrose octasulfate shift, DMSO zero; activity (Tm shift, normalised), % at 9.99 µM; 340,000 compounds, 1.5% hits; AID 651658, 2012;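 active = mean Tm shift, scaled 0 neutral to 100 positive control, at about 1.3% or above, every replicate too, limit read from the data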
Target sequence (Q9HCT0 whole entry, looked up): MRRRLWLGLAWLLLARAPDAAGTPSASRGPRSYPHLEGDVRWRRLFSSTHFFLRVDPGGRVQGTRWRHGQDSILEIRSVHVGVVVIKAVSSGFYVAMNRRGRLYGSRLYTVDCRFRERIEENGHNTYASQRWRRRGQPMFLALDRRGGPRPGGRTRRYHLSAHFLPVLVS
S100A4 MyoIIA = inhibitors of S100A4-myosin IIA peptide binding, primary screen, biochemical, fluorescence polarization, TAMRA-MyoIIA peptide; Protein S100-A4 (Homo sapiens), P26447; AID 652163, 2013; inhibition, % at 10.7 µM; 360,000 compounds, 0.14% hits;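 active = mean inhibition of at least 70% across replicates, with every replicate also reaching that level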
Target sequence (P26447 whole entry, looked up): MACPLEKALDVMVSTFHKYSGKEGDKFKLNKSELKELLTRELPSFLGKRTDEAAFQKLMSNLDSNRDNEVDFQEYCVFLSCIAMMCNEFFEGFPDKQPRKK
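Test system: S100A4 monomer protein. Medium: HEPES buffer with Ca2+, pH 7.2. Reagent: fluorescent myosin IIA peptide, 5 nM. Compound dosing: single-point compound testing. Timing: 5 min between mix addition and reading. Benchmarks: DMSO neutral and TFP positive wells.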
dFosB act-1 = activators of delta FosB homodimer, primary screen, biochemical, fluorescence polarization, TAMRA-CDK5 oligo, single point | purified delta FosB; percent of positive-control signal above neutral wells | activation, % at 25 µM | 340,000 compounds, 0.99% hits | AID 493131, 2011;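 active = mean activation above about 17%, with every replicate also reaching it, limit read from the data, passing the limit was not always enough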
Target sequence (P13346 whole entry, looked up): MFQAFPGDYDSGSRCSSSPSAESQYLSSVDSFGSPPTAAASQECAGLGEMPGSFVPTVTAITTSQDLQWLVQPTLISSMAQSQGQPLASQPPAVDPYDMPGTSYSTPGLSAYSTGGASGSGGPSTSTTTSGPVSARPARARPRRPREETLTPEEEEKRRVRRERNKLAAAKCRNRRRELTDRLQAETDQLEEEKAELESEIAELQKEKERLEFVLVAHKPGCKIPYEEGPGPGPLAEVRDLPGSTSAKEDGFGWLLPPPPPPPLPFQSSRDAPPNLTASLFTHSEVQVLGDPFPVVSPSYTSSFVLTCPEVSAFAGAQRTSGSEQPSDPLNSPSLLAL
dFosB act-2 = activators of mouse delta FosB DNA binding, confirmation, biochemical, fluorescence polarization, TAMRA-CDK5 oligo, cherry-picked samples; shares compounds with dFosB act-1; purified delta FosB; normalised: neutral wells 0, positive control 100; activation, % at 24.9 µM; 2,400 tested, under 10 active;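 active = highest replicate activation at or above 34% and every replicate reaching that threshold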;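 note: higher polarization means more probe DNA bound by delta FosB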
Hits are given with their value; - = inactive; . = not tested or not shown.

SMILES	CFTR F508del cor	FGF22 binding	S100A4 MyoIIA	dFosB act-1	dFosB act-2
Cc1ccccc1-c1nnc(-c2ccccc2C)o1	.	.	.	-	.
CC(=O)Nc1ccc(/C=N/NC(=O)CNC(=O)c2ccccc2)cc1	-	43	-	21	-
CNC(=O)C[C@@H]1CC[C@H]2[C@H](COc3ccc(NC(=O)Nc4ccccc4)cc3C(=O)N2C)O1	-	-	-	.	.
O=C1C(c2ccccc2)SC(=Nc2ccccc2)N1S(=O)(=O)c1ccccc1 (configuration not stated)	.	.	.	21	-
Cc1ccc(-n2c(=O)c3sccc3n(CC(=O)NCc3ccco3)c2=O)cc1	.	.	.	-	.
CS(=O)(=O)c1ccc2nc(NC(=O)CCNC(=O)c3ccccc3Cl)sc2c1	-	-	-	-	.
CNc1nc(Nc2ccc(C(C)=O)cc2)nc(OC(C(F)(F)F)C(F)(F)F)n1	.	.	.	43.8	-
CN1CCN(c2nc(-c3ccccc3O)nc3ccccc23)CC1	-	-	-	-	.
CCCc1cc(=O)[nH]c(SCC(=O)Nc2cccc3ccccc23)n1	-	-	-	21.7	-
CC(C)(C)NC(=O)NC(=O)CN1CCCCCCC1	-	-	-	-	.
COc1ccc(NC(=O)c2c[nH]c(=O)n(-c3ccc(C)c(C)c3)c2=O)c(OC)c1	-	-	-	34.6	-
CCCCC(=O)Nc1nnc(SCC(=O)NC2CCCC2)s1	.	.	.	-	.
CCOc1ccc(NC(=O)C2CCCN(S(=O)(=O)c3ccc4[nH]c(=O)ccc4c3)C2)cc1 (configuration not stated)	-	-	-	-	.
COc1cccc(S(=O)(=O)N[C@H]2CC[C@@H](CC(=O)NC3CCC3)O[C@@H]2CO)c1	-	-	-	.	.
COc1ccc(Nc2nnc(SCC(=O)NC3CC3)s2)cc1	-	-	-	-	.
COc1ccc(C(=O)Nc2ccc(-c3nnn(CC(=O)NCc4ccco4)n3)cc2)cc1	-	-	-	46.4	-
COc1ccc(Cl)cc1NC(=O)c1nnn(CC(=O)Nc2ccc3c(c2)OCO3)c1N	-	-	-	21	-
COC(=O)c1ccc(C(=O)Nc2ccc3nc(-c4cccnc4)[nH]c3c2)cc1	.	.	.	47	-
C[C@H](CO)N1C[C@H](C)[C@H](CN(C)C(=O)Nc2ccc(C(F)(F)F)cc2)Oc2c(NC(=O)Nc3ccc(F)cc3)cccc2C1=O	-	-	-	.	.
C[C@@H]1CN([C@H](C)CO)C(=O)c2cc(NC(=O)c3ccncc3)ccc2O[C@@H]1CN(C)Cc1ccc2c(c1)OCO2	-	-	-	.	.
N[C@@H](Cc1ccc(O)c(O)c1)C(=O)O	-	-	-	-	.
Cc1ccc2c(c1)C1CN(C)CCC1N2C(=O)COc1ccc(N(C)S(=O)(=O)c2cccs2)cc1 (configuration not stated)	-	-	-	-	.
Cc1ccc(C(=O)Nc2ccc3c(c2)C(=O)NC3=O)cc1	-	-	-	35	-
O=C(O)CCNC(=O)c1ccc(Br)o1	.	.	.	-	.
CCCNC(=O)N(C)C[C@H]1Oc2ncc(C3=CCCC3)cc2C(=O)N([C@H](C)CO)C[C@@H]1C	-	-	-	.	.
SMILES	CFTR F508del cor	FGF22 binding	S100A4 MyoIIA	dFosB act-1	dFosB act-2
CCOc1cccc2sc(N(CCN(CC)CC)C(=O)c3ccc(S(=O)(=O)N4CCCC4)cc3)nc12	-	-	-	-	.
COc1ccc(Nc2nc(NN)nc(Nc3ccc(OC)cc3)n2)cc1	-	-	-	25	-
CN(C)C(=O)c1ccc(-c2ccccc2[C@H]2[C@@H](CO)N(C(=O)C3CCCC3)[C@H]2C#N)cc1	-	.	-	.	.
CC(C)CN(C(=O)CSc1nnnn1-c1ccccc1)c1c(N)n(CC(C)C)c(=O)[nH]c1=O	-	-	-	38.4	-
Cc1ccc(CCNC(=O)C2CCN(S(=O)(=O)c3cccc4nsnc34)CC2)cc1	.	.	.	33.5	-
Cc1cccc(OCC(=O)NNC(=O)Nc2cccc(Cl)c2)c1C	.	.	.	18	-
C/C(=N\Nc1nc2ccccc2[nH]1)c1ccc2c(c1)OCO2	.	-	-	27	-
COc1ccc(C(=O)Nc2nnc(SCC(=O)NCc3ccco3)s2)cc1OC	-	-	-	26.4	-
O=c1c2ccccc2[nH]c(=S)n1Cc1ccc2c(c1)OCO2	-	-	-	21	-
C[C@H]1CN([C@@H](C)CO)C(=O)c2cc(C#CCN(C)C)cnc2O[C@@H]1CN(C)S(=O)(=O)c1cn(C)cn1	-	-	-	.	.
O=C(COC(=O)Cc1ccc(S(=O)(=O)N2CCCCC2)s1)Nc1ccc2c(c1)OCO2	.	.	.	-	.
COc1ccc(CN(C)C[C@H]2Oc3ccc(NS(=O)(=O)c4cccs4)cc3C(=O)N([C@H](C)CO)C[C@@H]2C)cc1	-	-	-	.	.
Cc1c(C(=O)Nc2ccc(S(N)(=O)=O)cc2)oc2ccc(Cl)cc12	-	-	-	26.7	-
CO[C@@H]1CN(C)C(=O)c2ccc(NC(=O)Nc3cccc(Cl)c3)cc2OC[C@H](C)N(C(=O)Nc2c(C)noc2C)C[C@@H]1C	-	-	-	.	.
CCOC(=O)c1cnc2nc(N3CCOCC3)nn2c1N	-	-	-	-	.
CC(=O)N1[C@@H]2Cn3c(ccc(-c4ccccc4)c3=O)[C@H]1[C@@H](C(=O)Nc1ccccc1)[C@@H]2CO	.	-	-	.	.
Cc1cccc(-c2nsc(SCC(=O)Nc3ccc4c(c3)OCO4)n2)c1	.	.	.	20	-
O=C1COc2ccc(C(=O)COC(=O)c3cc(S(=O)(=O)NCc4ccccc4)ccc3O)cc2N1	-	-	-	65.9	-
CN1C(=O)c2cc(NC(=O)c3cccs3)ccc2OC[C@@H]2O[C@H](CC(=O)O)CC[C@@H]21	-	-	-	.	.
C=CCn1c(=S)[nH]c2cc(-c3ccccc3)sc2c1=O	-	-	-	40.3	-
O=C(COc1ccc(F)cc1)Nc1cc(Cl)ccc1-n1cncn1	-	-	-	26.2	-
C[C@H](CO)N1C[C@H](C)[C@@H](CN(C)C(=O)Cc2cccnc2)Oc2ncc(C#Cc3ccccc3F)cc2C1=O	-	-	-	.	.
